Measured values reported in ChEMBL document CHEMBL4219066, “Identification and Mitigation of Reactive Metabolites of 2-Aminoimidazole-Containing Microsomal Prostaglandin E Synthase-1 Inhibitors Terminated Due to Clinical Drug-Induced Liver Injury” (J Med Chem, 2018).

How the values were obtained:
[1] = Drug level in rat hepatocytes treated with LY3023703 at 2 uM after 4 hrs by LC-MS/MS analysis; assay type: ADME, cell-based, Hepatocyte
[2] = Drug level in dog hepatocytes treated with LY3023703 at 2 uM after 4 hrs by LC-MS/MS analysis; assay type: ADME, cell-based, Canis lupus familiaris, Hepatocyte
[3] = Drug level in human hepatocytes treated with LY3023703 at 2 uM after 4 hrs by LC-MS/MS analysis; assay type: ADME, cell-based, Hepatocyte
[4] = Drug level in Beagle dog plasma treated with LY3023703 at 300 to 600 mg/kg, po measured after 2 hrs post dose by LC/MS analysis; assay type: ADME, organism-based, Canis lupus familiaris; details: in vivo
[5] = In vivo drug level in human plasma treated with LY3023703 by HPLC-MS analysis; assay type: ADME, organism-based
[6] = In vivo drug level in human urine treated with LY3023703 by HPLC-MS analysis; assay type: ADME, organism-based
[7] = In vivo drug level in human urine treated with LY3031207 by HPLC-MS analysis; assay type: ADME, organism-based
[8] = Drug level in rat hepatocytes treated with LY3031207 at 2 uM after 4 hrs by LC-MS/MS analysis; assay type: ADME, cell-based, Hepatocyte
[9] = Drug level in dog hepatocytes treated with LY3031207 at 2 uM after 4 hrs by LC-MS/MS analysis; assay type: ADME, cell-based, Canis lupus familiaris, Hepatocyte
[10] = Drug level in human hepatocytes treated with LY3031207 at 2 uM after 4 hrs by LC-MS/MS analysis; assay type: ADME, cell-based, Hepatocyte
[11] = Drug level in human hepatocytes treated with 2-(2-Chloro-5-(pivalamidomethyl)benzamido)-N-phenyl-1Himidazole-4-carboxamide at 2 uM after 4 hrs by LC-MS/MS analysis; assay type: ADME, cell-based, Hepatocyte
[12] = Drug level in rat hepatocytes treated with 2-(2-Chloro-5-(pivalamidomethyl)benzamido)-N-phenyl-1Himidazole-4-carboxamide at 2 uM after 4 hrs by LC-MS/MS analysis; assay type: ADME, cell-based, Hepatocyte
[13] = Drug level in rat hepatocytes treated with 2-(Difluoromethyl)-N-(4-methyl-5-(4-(trifluoromethyl)-phenyl)-1H-imidazol-2-yl)-5-(pivalamidomethyl)nicotinamide at 2 uM after 4 hrs by LC-MS/MS analysis; assay type: ADME, cell-based, Hepatocyte
[14] = Drug level in dog hepatocytes treated with 2-(Difluoromethyl)-N-(4-methyl-5-(4-(trifluoromethyl)-phenyl)-1H-imidazol-2-yl)-5-(pivalamidomethyl)nicotinamide at 2 uM after 4 hrs by LC-MS/MS analysis; assay type: ADME, cell-based, Canis lupus familiaris, Hepatocyte
[15] = Drug level in human hepatocytes treated with 2-(Difluoromethyl)-N-(4-methyl-5-(4-(trifluoromethyl)-phenyl)-1H-imidazol-2-yl)-5-(pivalamidomethyl)nicotinamide at 2 uM after 4 hrs by LC-MS/MS analysis; assay type: ADME, cell-based, Hepatocyte
[16] = Drug level in human hepatocytes treated with 2-Chloro-N-(4-methyl-1H-imidazol-2-yl)-5-(pivalamidomethyl)benzamide at 2 uM after 4 hrs by LC-MS/MS analysis; assay type: ADME, cell-based, Hepatocyte
[17] = Drug level in rat hepatocytes treated with 2-Chloro-N-(4-methyl-1H-imidazol-2-yl)-5-(pivalamidomethyl)benzamide at 2 uM after 4 hrs by LC-MS/MS analysis; assay type: ADME, cell-based, Hepatocyte
[18] = In vivo drug level in human plasma treated with LY3031207 by HPLC-MS analysis; assay type: ADME, organism-based
[19] = Drug level in human hepatocytes treated with 2 -Chloro-N-(4,5-dimethyl-1H-imidazol-2-yl)-5-(pivalamidomethyl)benzamide at 2 uM after 4 hrs by LC-MS/MS analysis; assay type: ADME, cell-based, Hepatocyte
[20] = Drug level in rat hepatocytes treated with 2 -Chloro-N-(4,5-dimethyl-1H-imidazol-2-yl)-5-(pivalamidomethyl)benzamide at 2 uM after 4 hrs by LC-MS/MS analysis; assay type: ADME, cell-based, Hepatocyte
[21] = Drug metabolism in rat hepatocytes assessed as 2-(2-chloro-5-(pivalamidomethyl)benzamido)-1H-imidazole-4-carboxylic acid formation at 2 uM after 4 hrs by LC-MS/MS analysis; assay type: ADME, cell-based, Hepatocyte
[22] = Drug metabolism in human hepatocytes assessed as 2-(2-chloro-5-(pivalamidomethyl)benzamido)-1H-imidazole-4-carboxylic acid formation at 2 uM after 4 hrs by LC-MS/MS analysis; assay type: ADME, cell-based, Hepatocyte
[23] = Drug level in human liver microsomes treated with 2-Chloro-N-(4-methyl-1H-imidazol-2-yl)-5-(pivalamidomethyl)benzamide at 2 uM after 0.5 hrs in presence of 1:1 ratio of unlabeled GSH and [glycine 13C2,15N]-labelled GSH by HPLC-MS analysis; assay type: ADME, microsome
Procedure, shortened: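 Glutathione-trapping incubation in human liver microsomes fortified with GSH to capture reactive intermediates. Metabolites and GSH adducts were identified by MS.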

In the case of `Cc1nc(NC(=O)c2cc(CNC(=O)C(C)(C)O)cnc2C(F)F)[nH]c1-c1ccc(C(F)(F)F)cc1`, the Drug metabolism [1] is reported as “Metabolite_Detected”, the Drug metabolism [2] is reported as “Metabolite_Detected” and the Drug metabolism [3] is reported as “Metabolite_Detected”. The Drug metabolism [4] was “Metabolite_Detected”, the Drug metabolism [5] was “Metabolite_Detected” and the Drug metabolism [6] was “Metabolite_Detected”.

With `CC(C)(CO)C(=O)NCc1ccc(Cl)c(C(=O)NC(=N)N)c1` the Drug metabolism [7] was “Metabolite_Detected”.

In the case of `CC(C)(C)C(=O)NCc1ccc(Cl)c(C(=O)NC2=NC(O)C(O)N2)c1` (configuration not stated), the Drug metabolism [8] is reported as “Metabolite_Detected”, the Drug metabolism [9] is reported as “Metabolite_Detected” and the Drug metabolism [10] is reported as “Metabolite_Detected”. For the same molecule, the Drug metabolism [7] was “Metabolite_Detected”.

In the case of `CC(C)(CO)C(=O)NCc1ccc(Cl)c(C(=O)Nc2nc(C(=O)Nc3ccccc3)c[nH]2)c1`, the Drug metabolism [11] is reported as “Metabolite_Detected” and the Drug metabolism [12] is reported as “Metabolite_Detected”.

In the case of `CC(C)(C)C(=O)NCc1cnc(C(F)F)c(C(=O)NC(=N)N)c1`, the Drug metabolism [13] is reported as “Metabolite_Detected”, the Drug metabolism [14] is reported as “Metabolite_Detected” and the Drug metabolism [15] is reported as “Metabolite_Detected”.

With `Cc1nc(N)[nH]c1-c1ccc(C(F)(F)F)cc1` the Drug metabolism [1] was “Metabolite_Detected”, the Drug metabolism [3] was “Metabolite_Detected” and the Drug metabolism [4] was “Metabolite_Detected”.

In the case of `CC(C)C(=O)NCc1cnc(C(F)F)c(C(=O)NC(=N)N)c1`, the Drug metabolism [1] is reported as “Metabolite_Detected”, the Drug metabolism [2] is reported as “Metabolite_Detected” and the Drug metabolism [3] is reported as “Metabolite_Detected”. For the same molecule, the Drug metabolism [6] was “Metabolite_Detected”.

In the case of `Cc1nc(NC(=O)c2cc(CN)cnc2C(F)F)[nH]c1-c1ccc(C(F)(F)F)cc1`, the Drug metabolism [6] is reported as “Metabolite_Detected”.

In the case of `Cc1c[nH]c(NC(=O)c2cc(CNC(=O)C(C)(C)CO)ccc2Cl)n1`, the Drug metabolism [16] is reported as “Metabolite_Detected” and the Drug metabolism [17] is reported as “Metabolite_Detected”.

In the case of `CC(C)(CO)C(=O)NCc1ccc(Cl)c(C(=O)Nc2ncc[nH]2)c1`, the Drug metabolism [8] is reported as “Metabolite_Detected”, the Drug metabolism [9] is reported as “Metabolite_Detected” and the Drug metabolism [10] is reported as “Metabolite_Detected”. The Drug metabolism [18] was “Metabolite_Detected” and the Drug metabolism [7] was “Metabolite_Detected”.

With `CC(C)(C)C(=O)NCc1ccc(Cl)c(C(=O)Nc2nc(O)c[nH]2)c1` the Drug metabolism [8] was “Metabolite_Detected”, the Drug metabolism [9] was “Metabolite_Detected” and the Drug metabolism [10] was “Metabolite_Detected”. The Drug metabolism [18] was “Metabolite_Detected” and the Drug metabolism [7] was “Metabolite_Detected”.

In the case of `C=C(C)C(=O)NCc1cnc(C(F)F)c(C(=O)Nc2nc(C)c(-c3ccc(C(F)(F)F)cc3)[nH]2)c1`, the Drug metabolism [1] is reported as “Metabolite_Detected” and the Drug metabolism [5] is reported as “Metabolite_Detected”.

With `CC(C)(C)C(=O)NCc1ccc(Cl)c(C(=O)NC(=N)N)c1` the Drug metabolism [18] was “Metabolite_Detected”, the Drug metabolism [7] was “Metabolite_Detected” and the Drug metabolism [16] was “Metabolite_Detected”. The Drug metabolism [17] was “Metabolite_Detected”, the Drug metabolism [19] was “Metabolite_Detected” and the Drug metabolism [20] was “Metabolite_Detected”.

With `CC(=O)Nc1nc(C)c(-c2ccc(C(F)(F)F)cc2)[nH]1` the Drug metabolism [4] was “Metabolite_Detected”.

For `CC(C)(C)C(=O)NCc1ccc(Cl)c(C(=O)O)c1`, the Drug metabolism [11] was “Metabolite_Detected” and the Drug metabolism [12] was “Metabolite_Detected”.

For `Cc1nc(NC(=O)c2cc(CNC(=O)C(C)CO)cnc2C(F)F)[nH]c1-c1ccc(C(F)(F)F)cc1` (configuration not stated), the Drug metabolism [1] was “Metabolite_Detected”, the Drug metabolism [3] was “Metabolite_Detected” and the Drug metabolism [4] was “Metabolite_Detected”. For the same molecule, the Drug metabolism [5] was “Metabolite_Detected” and the Drug metabolism [6] was “Metabolite_Detected”.

In the case of `Cc1nc(NC(=O)c2cc(CNC(=O)C(C)(C)CO)ccc2Cl)[nH]c1C`, the Drug metabolism [19] is reported as “Metabolite_Detected” and the Drug metabolism [20] is reported as “Metabolite_Detected”.

With `CC(C)(C)C(=O)NCc1ccc(Cl)c(C(=O)Nc2nc(CO)c[nH]2)c1` the Drug metabolism [16] was “Metabolite_Detected”, the Drug metabolism [21] was “Metabolite_Detected” and the Drug metabolism [22] was “Metabolite_Detected”. The Drug metabolism [17] was “Metabolite_Detected”.

For `CC(C)(C)C(=O)NCc1ccc(Cl)c(C(=O)Nc2nc(CSC[C@H](NC(=O)CC[C@H](N)C(=O)O)C(=O)NCC(=O)O)c[nH]2)c1`, the Drug metabolism [23] was “Metabolite_Detected”.

With `Cc1nc(N[C@@H]2O[C@H](C(=O)O)[C@@H](O)[C@H](O)[C@H]2O)[nH]c1-c1ccc(C(F)(F)F)cc1` the Drug metabolism [4] was “Metabolite_Detected”.

In the case of `CC(C)(C)C(=O)NCc1ccc(Cl)c(C(=O)Nc2nc(CSC[C@H](N)C(=O)NCC(=O)O)c[nH]2)c1`, the Drug metabolism [23] is reported as “Metabolite_Detected”.

With `Cc1[nH]c(NC(=O)c2cc(CNC(=O)C(C)(C)C)ccc2Cl)nc1CO` the Drug metabolism [19] was “Metabolite_Detected” and the Drug metabolism [20] was “Metabolite_Detected”.

In the case of `CC(C)(C)C(=O)NCc1cnc(C(F)F)c(C(=O)Nc2nc(CO)c(-c3ccc(C(F)(F)F)cc3)[nH]2)c1`, the Drug metabolism [14] is reported as “Metabolite_Detected”.

With `Cc1nc(NC(=O)c2cc(CNC(=O)C(C)(C)CO)cnc2C(F)F)[nH]c1-c1ccc(C(F)(F)F)cc1` the Drug metabolism [13] was “Metabolite_Detected”, the Drug metabolism [14] was “Metabolite_Detected” and the Drug metabolism [15] was “Metabolite_Detected”.
